Test [1] concerns the target T1, Signal transducer and activator of transcription 5A (Homo sapiens, UniProt P42229).
T1 sequence (P42229 whole entry): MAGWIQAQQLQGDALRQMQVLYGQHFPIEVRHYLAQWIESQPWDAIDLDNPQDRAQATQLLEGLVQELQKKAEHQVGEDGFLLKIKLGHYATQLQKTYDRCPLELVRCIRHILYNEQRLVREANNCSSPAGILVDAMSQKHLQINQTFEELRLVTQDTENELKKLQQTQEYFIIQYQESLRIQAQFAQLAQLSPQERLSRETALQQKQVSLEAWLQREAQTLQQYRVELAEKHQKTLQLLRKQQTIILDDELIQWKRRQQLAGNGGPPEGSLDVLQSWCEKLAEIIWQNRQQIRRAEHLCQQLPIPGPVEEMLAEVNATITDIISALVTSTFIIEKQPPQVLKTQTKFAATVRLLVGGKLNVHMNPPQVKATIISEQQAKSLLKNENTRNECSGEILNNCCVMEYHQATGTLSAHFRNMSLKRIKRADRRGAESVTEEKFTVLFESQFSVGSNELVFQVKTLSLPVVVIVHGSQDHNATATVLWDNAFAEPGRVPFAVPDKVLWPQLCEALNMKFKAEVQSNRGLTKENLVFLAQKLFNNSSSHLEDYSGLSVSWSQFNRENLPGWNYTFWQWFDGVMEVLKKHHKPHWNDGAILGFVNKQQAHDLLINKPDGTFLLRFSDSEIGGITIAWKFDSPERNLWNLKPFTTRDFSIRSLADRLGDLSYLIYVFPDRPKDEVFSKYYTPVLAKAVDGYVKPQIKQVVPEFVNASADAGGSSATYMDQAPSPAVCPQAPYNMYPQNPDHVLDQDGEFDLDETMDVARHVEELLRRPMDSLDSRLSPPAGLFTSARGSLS
Nature of the test: Inhibition of STAT5 phosphorylation in human HEL cells by Western blot analysis. The gist of the method: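 HEL cells were starved overnight in RPMI with 1% FCS, then exposed to compound for 2 h at 37 °C. Cells were lysed in RIPA buffer (50 mM HEPES pH 7.4, 150 mM NaCl, 1% Triton X-100, deoxycholate, 0.1% SDS) with protease and phosphatase inhibitors. Protein was quantified by Bradford assay and blots were developed by chemiluminescence. Membranes were stripped and reprobed for total STAT5.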

Test [2] has as its target 3-phosphoinositide-dependent protein kinase 1 (PDPK1) (Homo sapiens) (UniProt O15530). Nature of the test: Inhibition of PDK1 (unknown origin).
The target of test [3] is Signal transducer and activator of transcription 3 (Homo sapiens, UniProt P40763). The test can be described thus: Inhibition of STAT3 phosphorylation in human HEL cells by Western blot analysis.

Our source for the IC50 values is BindingDB's records for PubMed 19295546 (Mayo Clinic).

Signal transducer and activator of transcription 3, sequence (P40763 whole entry): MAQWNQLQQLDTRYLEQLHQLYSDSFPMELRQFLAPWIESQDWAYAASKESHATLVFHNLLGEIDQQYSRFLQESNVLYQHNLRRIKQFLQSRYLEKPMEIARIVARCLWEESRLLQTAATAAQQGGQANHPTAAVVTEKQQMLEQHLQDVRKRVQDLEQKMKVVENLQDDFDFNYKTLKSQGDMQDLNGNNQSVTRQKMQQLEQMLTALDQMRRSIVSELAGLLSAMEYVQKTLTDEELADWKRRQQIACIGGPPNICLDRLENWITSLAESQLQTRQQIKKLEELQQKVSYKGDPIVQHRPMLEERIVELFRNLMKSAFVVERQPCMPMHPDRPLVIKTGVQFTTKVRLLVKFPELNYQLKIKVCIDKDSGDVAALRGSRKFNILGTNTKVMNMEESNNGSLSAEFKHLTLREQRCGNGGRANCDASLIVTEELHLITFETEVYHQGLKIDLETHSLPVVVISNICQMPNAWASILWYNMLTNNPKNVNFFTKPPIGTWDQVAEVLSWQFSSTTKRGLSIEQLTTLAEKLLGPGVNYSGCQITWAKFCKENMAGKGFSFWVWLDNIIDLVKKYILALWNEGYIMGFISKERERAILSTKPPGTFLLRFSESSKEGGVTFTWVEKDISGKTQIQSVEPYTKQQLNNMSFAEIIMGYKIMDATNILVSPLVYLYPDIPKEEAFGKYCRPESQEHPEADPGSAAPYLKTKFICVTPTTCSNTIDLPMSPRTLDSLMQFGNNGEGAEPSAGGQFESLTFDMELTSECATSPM

On to `N#CCNC(=O)c1ccc(-c2ccnc(Nc3ccc(N4CCOCC4)cc3)n2)cc1` [N-(cyanomethyl)-4-(2-(4-morpholinophenylamino)pyrimidin-4-yl)benzamide], for which the IC50 is 400 nM in test [1], above 1000 nM in test [2] and 2500 nM in test [3].
